2 compounds from BindingDB's records for doi:10.1021/ml5002486 (National Institute of Diabetes and Digestive and Kidney …, 2014) can be followed below.

Experiment [1] deals with T1, Adenosine receptor A2a (Homo sapiens, UniProt P29274). As to the kind of experiment: Displacement of [3H]4-[2-[7-amino-2-(2-furyl)-1,2,4-triazolo[1,5-a][1,3,5]triazin-5-yl-amino]ethylphenol from wild type human adenosine A2a receptor expressed in COS-7 cells assessed as radioligand Kd compound preincubated for 30 mins. The method in brief: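 WT, K150A or K153A human A2A receptor was transiently transfected into COS-7 cells. Membranes were preincubated with or without compound, then washed. Saturation binding used antagonist radioligand [3H]7, with nonspecific binding defined by 10 μM NECA. Kd (nM) and Bmax (pmol/mg protein) were derived from the saturation curves.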
In general terms: Loss of bound radioactivity is the signal in a displacement assay; it reports binding, not function.
Target sequence in this assay (P29274 whole entry): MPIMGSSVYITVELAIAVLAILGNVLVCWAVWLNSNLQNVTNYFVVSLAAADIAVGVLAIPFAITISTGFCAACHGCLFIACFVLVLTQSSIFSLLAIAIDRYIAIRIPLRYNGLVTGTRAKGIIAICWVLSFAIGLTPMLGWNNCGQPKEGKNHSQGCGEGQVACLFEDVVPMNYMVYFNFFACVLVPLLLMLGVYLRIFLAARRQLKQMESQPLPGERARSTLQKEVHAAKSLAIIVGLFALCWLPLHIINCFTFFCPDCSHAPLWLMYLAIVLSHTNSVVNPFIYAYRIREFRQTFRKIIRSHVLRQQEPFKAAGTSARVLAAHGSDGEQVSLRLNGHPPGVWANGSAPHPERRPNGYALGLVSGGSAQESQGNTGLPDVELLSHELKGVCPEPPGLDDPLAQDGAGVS

For experiment [2], the target named is T1, Adenosine receptor A2a. As to the kind of experiment: Displacement of [3H]4-[2-[7-amino-2-(2-furyl)-1,2,4-triazolo[1,5-a][1,3,5]triazin-5-yl-amino]ethylphenol from human adenosine A2a receptor K150A mutant expressed in COS-7 cells assessed as radioligand Kd compound preincubated for 30 mins.
Target sequence in this assay (P29274 whole entry, looked up): as the sequence (P29274 whole entry) above
In experiment [3] the target is T1, Adenosine receptor A2a. Description: Displacement of [3H]4-[2-[7-amino-2-(2-furyl)-1,2,4-triazolo[1,5-a][1,3,5]triazin-5-yl-amino]ethylphenol from wild type human adenosine A2a receptor expressed in HEK293 cells assessed as radioligand Kd compound preincubated for 30 mins.
Target sequence in this assay (P29274 whole entry): as above

As usually defined, the Kd is a measure of binding affinity in units of concentration. `CCNC(=O)[C@H]1O[C@@H](n2cnc3c(N)nc(NCCc4ccc(CCC(=O)Nc5ccc(OC(C)=O)c([N+](=O)[O-])c5)cc4)nc32)[C@H](O)[C@@H]1O`: the dissociation constant Kd at Adenosine receptor A2a [1] was found to be 2.2 nM; on Adenosine receptor A2a [2] it was 3.17 nM; on Adenosine receptor A2a [3] it was 5 nM.
In the case of `CCNC(=O)[C@H]1O[C@@H](n2cnc3c(N)nc(NCCc4ccc(CCC(=O)Nc5ccc(OC(=O)CCCCN=[N+]=[N-])c([N+](=O)[O-])c5)cc4)nc32)[C@H](O)[C@@H]1O`, the Kd at Adenosine receptor A2a [3] was 3.2 nM.
